The values that follow come from paper PMC7549103 (ACS Medicinal Chemistry Letters, 2020).

For orientation: chromatographic logD means a lipophilicity value derived from retention on a column. Read a high chromatographic logD as higher lipophilicity.

Structures are written as SMILES.

A short description of one data set: eLogD7.4. It is filed as physicochemical. Conditions: pH 7.4.
Data set [1] is described as follows: Retest of activity over time. Type of data set: physicochemical.
The test system of data set [2] is MOLT-4 cells. Description: Cellular viability assay, MOLT-4 cells. It is filed as cell-based, human. The procedure, abridged: (§1)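 MOLT-4 is used as the BCL-XL-dependent human cancer cell line, and RS4;11 as the BCL-2-dependent line. Test compounds were tested in both lines in parallel.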
A short description of data set [3]: Single dose pharmacokinetics in rats. Conditions: rat, single oral dose of 5 mg/kg. It is filed as in vivo, Sprague-Dawley rats.
Another data set concerns RS4;11 cells. The data set is described as follows: Cellular viability assay, RS4. It is filed as cell-based. Conditions: Homo sapiens, RS4-11, 48 h, read-out: RS4;11 EC50. The procedure, abridged:
as §1

A further data set deals with GST-BCL-XL (Homo sapiens, UniProt Q07817). Type of data set: binding. To be noted: BCL-XL TR-FRET Ki ratio. For orientation: TR-FRET usually uses a lanthanide donor and a delayed reading to cut background.
Data set [4] has as its system MOLT-4 cells. To be noted: cytochrome c release, caspase-3/-7 activation, Annexin-V staining; cited from earlier work.

GST-BCL-XL, sequence (Q07817 whole entry): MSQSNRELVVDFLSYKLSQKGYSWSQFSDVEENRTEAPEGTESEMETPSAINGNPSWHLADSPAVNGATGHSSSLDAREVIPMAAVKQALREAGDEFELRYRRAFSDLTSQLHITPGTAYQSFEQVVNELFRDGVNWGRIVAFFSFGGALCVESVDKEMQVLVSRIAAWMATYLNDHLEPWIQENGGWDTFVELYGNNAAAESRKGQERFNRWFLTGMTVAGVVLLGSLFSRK

In the data set “eLogD7.4”, `O=C(O)c1csc(N2CCc3cccc(C(=O)Nc4nc5ccccc5s4)c3C2)n1` [Compound 2] registered an eLogD7.4 of 3.02.
`O=C(O)c1cccc(N2CCc3cccc(C(=O)Nc4nc5ccccc5s4)c3C2)n1` [Compound 3]: the chromatographic logD in “eLogD7.4” was found to be 2.85.
`O=C(Nc1nc2ccccc2s1)c1cccc2c1CN(c1ccc(-c3ccn(Cc4ccccc4)c3)c(C(=O)O)n1)CC2` [Compound 5]: the “stability on storage (activity upon retest over time)” value in data set [1] is “lost activity upon retest over time”.
As to `O=C(Nc1nc2ccccc2s1)c1cccc2c1CN(c1ccc(-c3cnn(Cc4ccccc4)c3)c(C(=O)O)n1)CC2` [Compound 6], the EC50 in the data set on MOLT-4 cells [2] (Homo sapiens, MOLT-4, 48 h, read-out: MOLT-4 EC50, 10% HS, 48 hours) is above 5 µM.
Regarding `Cc1c(-c2ccc(N3CCc4cccc(C(=O)Nc5nc6ccccc6s5)c4C3)nc2C(=O)O)cnn1Cc1ccccc1` [Compound 10], the “Cmax-coverage (total drug exposure) of the cellular EC50” value in data set [3] is listed as “approximately 3 fold”. For the same molecule, the EC50 in the data set on RS4;11 cells was above 5 µM. In the data set on MOLT-4 cells [2] (MOLT-4 (and RS4;11) cells, 10% human serum), the “activity in cells (in words)” value was “low micromolar activity”.
`Cc1nn(Cc2ccccc2)c(C)c1-c1ccc(N2CCc3cccc(C(=O)Nc4nc5ccccc5s4)c3C2)nc1C(=O)O` [Compound 11]: the “improvement in target affinity relative to parent 6” value on GST-BCL-XL is recorded as around 11 fold.
In the case of `Cc1c(-c2ccc(N3CCc4cccc(C(=O)Nc5nc6ccccc6s5)c4C3)nc2C(=O)O)cnn1CC12CC3CC(CC(C3)C1)C2` [Compound 13], the “mechanism-based effects in MOLT-4 cells” value in the data set with MOLT-4 cells [4] was “disrupted BCL-XL:BIM complexes and induced classical features of apoptosis”. The “in vitro efficacy against MOLT-4, fold more potent than A-1155463 (1)” value in the data set on MOLT-4 cells [2] (10% HS) worked out at 20 fold.
